The source made the active and inactive calls. No cut-off for these calls is given here.
What was measured:
HepG2 [1] = test: Cytotoxicity against human HepG2 cells after 72 hrs by MTT assay; format: functional, cell-based; settings: HepG2, 72 h
[2] = Cytotoxicity against human SH-SY5Y cells after 72 hrs by MTT assay; format: functional, cell-based
MCF7 = test: Cytotoxicity against human MCF7 cells after 72 hrs by MTT assay; format: functional, cell-based; settings: MCF7, 72 h
A549 = test: Cytotoxicity against human A549 cells after 72 hrs by MTT assay; format: functional, cell-based; settings: A549, 72 h
DU-145 = test: Cytotoxicity against human DU145 cells after 72 hrs by MTT assay; format: functional, cell-based; settings: DU-145, 72 h
HepG2 [3] = test: Cell cycle arrest in human HepG2 cells assessed as increase in S phase accumulation at 2 to 4 uM after 48 hrs by propidium iodide staining-based flow cytometry; format: functional
Procedure, shortened: (§1)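 HepG2 seeded 3 × 10⁵/well, 24 h, then exposed to a range of concentrations for 48 h. Cells fixed in ice-cold 70% ethanol ≥24 h, PBS-washed, RNase A treated, PI-stained 30 min at 4 °C in the dark. DNA content by flow cytometry gives G1, S, G2/M and sub-G1 fractions; mean of three independent determinations.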

HepG2 [4] = test: Cell cycle arrest in human HepG2 cells assessed as increase in G2/M phase accumulation at 2 to 4 uM after 48 hrs by propidium iodide staining-based flow cytometry; format: functional; procedure, shortened: as §1
HepG2 [5] = test: Cell cycle arrest in human HepG2 cells assessed as increase in S phase accumulation after 48 hrs by propidium iodide staining-based flow cytometry; format: functional; procedure, shortened: as §1
HepG2 [6] = test: Cell cycle arrest in human HepG2 cells assessed as increase in G2/M phase accumulation after 48 hrs by propidium iodide staining-based flow cytometry; format: functional; procedure, shortened: as §1
HepG2 [7] = test: Cell cycle arrest in human HepG2 cells assessed as increase in sub G1 phase accumulation after 48 hrs by propidium iodide staining-based flow cytometry; format: functional; procedure, shortened: as §1
HepG2 [8] = test: Induction of apoptosis in human HepG2 cells assessed as early apoptotic cells at 2 uM after 48 hrs by Annexin V-FITC/propidium iodide staining-based flow cytometry (reference value: 0.86%); format: functional
HepG2 [9] = test: Induction of apoptosis in human HepG2 cells assessed as early apoptotic cells at 6 uM after 48 hrs by Annexin V-FITC/propidium iodide staining-based flow cytometry (reference value: 0.86%); format: functional
HepG2 [10] = test: Induction of apoptosis in human HepG2 cells assessed as early apoptotic cells at 4 uM after 48 hrs by Annexin V-FITC/propidium iodide staining-based flow cytometry (reference value: 0.86%); format: functional
HepG2 [11] = test: Induction of apoptosis in human HepG2 cells assessed as late apoptotic cells at 4 uM after 48 hrs by Annexin V-FITC/propidium iodide staining-based flow cytometry (reference value: 2.13%); format: functional
HepG2 [12] = test: Induction of apoptosis in human HepG2 cells assessed as late apoptotic cells at 2 uM after 48 hrs by Annexin V-FITC/propidium iodide staining-based flow cytometry (reference value: 2.13%); format: functional
HepG2 [13] = test: Induction of apoptosis in human HepG2 cells assessed as late apoptotic cells at 6 uM after 48 hrs by Annexin V-FITC/propidium iodide staining-based flow cytometry (reference value: 2.13%); format: functional
HepG2 [14] = test: Antitumor activity against human HepG2 cells transfected in nude mouse assessed as tumor growth regression at 10 mg/kg, iv administered from day 9 post-infection every other day for 7 times relative to negative control; format: functional
Procedure, shortened: (§2)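 HepG2 xenograft in mice, started 7–14 days after tumor cell inoculation (mice 18–22 g, tumors 140–160 mg). Dosing i.v. every other day, 7 doses, at 10 or 20 mg/kg; sorafenib and vehicle controls given the same way. Tumor dimensions recorded every two days. Growth regression expressed relative to vehicle control.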

HepG2 [15] = test: Antitumor activity against human HepG2 cells transfected in nude mouse assessed as tumor growth regression at 20 mg/kg, iv administered from day 9 post-infection every other day for 7 times relative to negative control; format: functional; procedure, shortened: as §2
Mus musculus [16] = test: Toxicity in nude mouse transfected with human HepG2 cells assessed as change in body weight at 10 mg/kg, iv administered from day 9 every other day for 7 times relative to negative control; format: organism-based; parameters: dose 10 mg/kg, route intravenous; settings: in vivo
Procedure, shortened: (§3)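 HepG2 tumor-bearing mice (18–22 g, tumors 140–160 mg, 7–14 days post-inoculation). Dosing i.v. every other day, 7 doses, at 10 or 20 mg/kg; sorafenib and vehicle controls given identically. Body weight recorded every two days; mean change compared with vehicle group.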

HepG2 [17] = test: Cell cycle arrest in human HepG2 cells assessed as decrease in G1 phase accumulation at 2 to 4 uM after 48 hrs by propidium iodide staining-based flow cytometry; format: functional; procedure, shortened: as §1
Mus musculus [18] = test: Toxicity in nude mouse transfected with human HepG2 cells assessed as decrease in body weight at 20 mg/kg, iv administered from day 9 every other day for 7 times relative to negative control; format: organism-based; parameters: dose 20 mg/kg, route intravenous; settings: in vivo; procedure, shortened: as §3
HepG2 [19] = test: Induction of apoptosis in human HepG2 cells after 48 hrs by Annexin V-FITC/propidium iodide staining-based flow cytometry; format: functional, cell-based
[20] = Cytotoxicity against human GES-1 cells after 48 hrs by MTT assay; format: cell-based; settings: GES1, 48 h

Q: What does the source list for `COc1cc2ncnc(Nc3cccc(N(CCCl)CCCl)c3)c2cc1OC`?
A: IC50 (HepG2 [1]): 17.4 µM; IC50 [2]: 12.4 µM; IC50 (MCF7): > 100 µM; IC50 (A549): > 100 µM; IC50 (DU-145): > 100 µM

Q: What does the source list for `COc1cc2ncnc(Nc3ccc(N(CCCl)CCCl)cc3)c2cc1OCCCN1CCOCC1`?
A: IC50 (HepG2 [1]): 12.2 µM; IC50 [2]: 20.7 µM; IC50 (MCF7): 55 µM; IC50 (A549): 27.7 µM; IC50 (DU-145): 16.9 µM

Q: Which IC50 (HepG2 [1]) does the source give for `COCCOc1cc2ncnc(Nc3cccc(N(CCCl)CCCl)c3)c2cc1OCCOC` here?
A: 33.5 µM

Q: And the IC50 [2]?
A: 16.9 µM

Q: What about the IC50 (MCF7) of the same compound?
A: > 100 µM

Q: And the IC50 (A549)?
A: 77.4 µM

Q: And the IC50 (DU-145)?
A: > 100 µM

Q: Which IC50 (HepG2 [1]) does the source give for `COc1cc2ncnc(Nc3ccccc3N(CCCl)CCCl)c2cc1OC` here?
A: 77.2 µM

Q: And the IC50 [2]?
A: 22.6 µM

Q: What about the IC50 (MCF7) of the same compound?
A: 89.2 µM

Q: What about the IC50 (A549) of the same compound?
A: 81.5 µM

Q: And the IC50 (DU-145)?
A: > 100 µM

Q: Which Activity (HepG2 [3]) does the source give for `COc1cc2ncnc(Nc3cccc(N(CCCl)CCCl)c3)c2cc1OCCCN1CCOCC1` here?
A: Active

Q: What about the Activity (HepG2 [4]) of the same compound?
A: Active

Q: And the Activity (HepG2 [5])?
A: Dose-dependent effect

Q: And the Activity (HepG2 [6])?
A: Dose-dependent effect

Q: What about the Activity (HepG2 [7]) of the same compound?
A: Dose-dependent effect

Q: And the Activity (HepG2 [8])?
A: 4.58%

Q: What about the Activity (HepG2 [9]) of the same compound?
A: 17.9%

Q: What about the Activity (HepG2 [10]) of the same compound?
A: 9.26%

Q: And the Activity (HepG2 [11])?
A: 32.13%

Q: And the Activity (HepG2 [12])?
A: 6.64%

Q: And the Activity (HepG2 [13])?
A: 57.7%

Q: What about the inhibition in vivo at 10 mg/kg (HepG2 [14]; HepG2, 216 h, read-out: TGI) of the same compound?
A: 26.5%

Q: What about the inhibition in vivo at 20 mg/kg (HepG2 [15]; HepG2, 216 h, read-out: TGI) of the same compound?
A: 47.3%

Q: What about the Activity (Mus musculus [16]) of the same compound?
A: Non-toxic

Q: And the Activity (HepG2 [17])?
A: Active

Q: What about the Activity (Mus musculus [18]) of the same compound?
A: Toxic

Q: And the IC50 (HepG2 [1])?
A: 3.06 µM

Q: What about the IC50 [2] of the same compound?
A: 8.6 µM

Q: What about the IC50 (MCF7) of the same compound?
A: 10.5 µM

Q: What about the Activity (HepG2 [19]) of the same compound?
A: Dose-dependent effect

Q: And the IC50 (A549)?
A: 6.71 µM

Q: And the IC50 (DU-145)?
A: 20 µM

Q: Which IC50 (HepG2 [1]) does the source give for `COc1cc2ncnc(Nc3ccccc3N(CCCl)CCCl)c2cc1OC(C)=O` here?
A: 48.4 µM

Q: What about the IC50 [2] of the same compound?
A: 28.2 µM

Q: And the IC50 (MCF7)?
A: 57.1 µM

Q: And the IC50 (A549)?
A: 62.9 µM

Q: And the IC50 (DU-145)?
A: 99.4 µM

Q: With `COCCOc1cc2ncnc(Nc3ccccc3N(CCCl)CCCl)c2cc1OCCOC` as the compound, how does the IC50 (HepG2 [1]) read?
A: 11.3 µM

Q: What about the IC50 [2] of the same compound?
A: 45.8 µM

Q: And the IC50 (MCF7)?
A: 97.7 µM

Q: And the IC50 (A549)?
A: 33.1 µM

Q: And the IC50 (DU-145)?
A: > 100 µM

Q: For `COc1cc2ncnc(Nc3ccc(N(CCCl)CCCl)cc3)c2cc1OC`, which IC50 (HepG2 [1]) is on record?
A: 29.9 µM

Q: And the IC50 [2]?
A: 7.36 µM

Q: What about the IC50 (MCF7) of the same compound?
A: 51.1 µM

Q: And the IC50 (A549)?
A: > 100 µM

Q: And the IC50 (DU-145)?
A: > 100 µM

Q: What does the source list for `COc1cc2ncnc(Nc3cccc(N(CCCl)CCCl)c3)c2cc1OC(C)=O`?
A: IC50 (HepG2 [1]): 29.1 µM; IC50 [2]: 24 µM; IC50 (MCF7): 39.9 µM; IC50 (A549): 39.1 µM; IC50 (DU-145): 21.6 µM

Q: For `CNC(=O)c1cc(Oc2ccc(NC(=O)Nc3ccc(Cl)c(C(F)(F)F)c3)cc2)ccn1` [SORAFENIB], which TGI (HepG2 [14]) is on record?
A: Active

Q: What about the TGI (HepG2 [15]) of the same compound?
A: Active

Q: What about the Activity (Mus musculus [18]) of the same compound?
A: Toxic

Q: What about the IC50 (HepG2 [1]) of the same compound?
A: 8.42 µM

Q: And the IC50 [2]?
A: 19.5 µM

Q: What about the IC50 (MCF7) of the same compound?
A: 11.3 µM

Q: And the IC50 (A549)?
A: 27.7 µM

Q: And the IC50 (DU-145)?
A: 24.9 µM

Q: What about the IC50 [20] of the same compound?
A: 15.8 µM

Q: For `COCCOc1cc2ncnc(Nc3ccc(N(CCCl)CCCl)cc3)c2cc1OCCOC`, which IC50 (HepG2 [1]) is on record?
A: 85 µM

Q: And the IC50 [2]?
A: 13.2 µM

Q: What about the IC50 (MCF7) of the same compound?
A: > 100 µM

Q: What about the IC50 (A549) of the same compound?
A: > 100 µM

Q: And the IC50 (DU-145)?
A: > 100 µM

Q: What does the source list for `COc1cc2ncnc(Nc3ccc(N(CCCl)CCCl)cc3)c2cc1OC(C)=O`?
A: IC50 (HepG2 [1]): 47.1 µM; IC50 [2]: 17.4 µM; IC50 (MCF7): 28.9 µM; IC50 (A549): 28.8 µM; IC50 (DU-145): 49.2 µM

Q: What does the source list for `COc1cc2ncnc(Nc3cccc(N(CCCl)CCCl)c3)c2cc1O`?
A: IC50 (HepG2 [1]): 23.3 µM; IC50 [2]: 21.1 µM; IC50 (MCF7): 67.4 µM; IC50 (A549): 33 µM; IC50 (DU-145): 41.5 µM

Q: Which IC50 (HepG2 [1]) does the source give for `COc1cc2ncnc(Nc3ccc(N(CCCl)CCCl)cc3)c2cc1O` here?
A: 46.7 µM

Q: What about the IC50 [2] of the same compound?
A: 43.9 µM

Q: What about the IC50 (MCF7) of the same compound?
A: 41.9 µM

Q: And the IC50 (A549)?
A: 53.4 µM

Q: What about the IC50 (DU-145) of the same compound?
A: 75.2 µM

— ChEMBL document CHEMBL2417464, “Design and synthesis of novel quinazoline nitrogen mustard derivatives as potential therapeutic agents for cancer” (Eur J Med Chem, 2013)
